Screening results (PubChem)
dFosB activator: mouse delta FosB homodimer activation | hit rate 0.99% among 340,000 | activation, % at 25 µM | P13346 | AID 493131 | purified delta FosB, TAMRA-CDK5 oligo fluorescence polarization; percent of positive-control signal above neutral wells;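 active = mean activation above about 17%, with every replicate also reaching it, limit read from the data, passing the limit was not always enough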
IMP-1 inhibitor: inhibitors of Pseudomonas aeruginosa IMP-1 metallo-beta-lactamase | hit rate 0.45% among 290,000 | purified IMP-1, nitrocefin hydrolysis, epi-absorbance fluorescence | inhibition, % at 5.6 µM;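 active = inhibition above the mean plus 3 SD of all compounds in the same screening run, cut at about 4.5% in these data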;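 note: 0% = IMP-1 with DMSO and 100% = DMSO wells lacking enzyme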
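Assay system: purified recombinant IMP-1 beta-lactamase. Input: IMP-1 0.2 nM before substrate addition. Buffer or medium: Zinc- and detergent-supplemented HEPES buffer, pH 7.1. Schedule: 25 °C, 15 min preincubation, 25 min reaction. Signal: Epi-absorbance fluorescence, 480 nm excitation, 530 nm emission. Evaluation: percent inhibition from optical density relative to buffer-blank wells.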
VIM-2 inhibitor: blocks Pseudomonas aeruginosa VIM-2 metallo-beta-lactamase. inhibition, % at 5.6 µM. hit rate 0.89% among 290,000. purified VIM-2, nitrocefin hydrolysis, epi-absorbance fluorescence;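 active = inhibition above the mean of all tested compounds plus 3 SD, cutoff set per screening run, cut at about 7.5% in these data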;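 note: red hydrolysis product quenches plate fluorescence so inhibitors raise well fluorescence; 0% = enzyme with DMSO and 100% = DMSO without enzyme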
HTR2A ag: activates the mouse 5-HT2A serotonin receptor; P35363; CHO-K1 mHTR2A beta-arrestin complementation, luminescence; percent of 30 µM serotonin response; activation, % at 7.6 µM; hit rate 0.66% among 360,000; AID 624169;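 active = activation above a run cutoff, the mean activation of all tested compounds plus 3 SD, cut at about 14% in these data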;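 note: 0% = plate median of compound wells and 100% = 30 µM serotonin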
MOR ag counter: OPRM1 agonism in mouse HTR2A counterscreen | shares compounds with HTR2A ag | U2OS OPRM1 beta-arrestin PathHunter, luminescence; DMSO 0%, DAMGO 9.3 µM 100% | activation, % at 9.3 µM | hit rate 5.3% among 2,300;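 active = mean activation above the mean of DMSO-only wells plus 3 SD, cut at about 0.5% in these data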
Target sequence (P35372 whole entry, looked up): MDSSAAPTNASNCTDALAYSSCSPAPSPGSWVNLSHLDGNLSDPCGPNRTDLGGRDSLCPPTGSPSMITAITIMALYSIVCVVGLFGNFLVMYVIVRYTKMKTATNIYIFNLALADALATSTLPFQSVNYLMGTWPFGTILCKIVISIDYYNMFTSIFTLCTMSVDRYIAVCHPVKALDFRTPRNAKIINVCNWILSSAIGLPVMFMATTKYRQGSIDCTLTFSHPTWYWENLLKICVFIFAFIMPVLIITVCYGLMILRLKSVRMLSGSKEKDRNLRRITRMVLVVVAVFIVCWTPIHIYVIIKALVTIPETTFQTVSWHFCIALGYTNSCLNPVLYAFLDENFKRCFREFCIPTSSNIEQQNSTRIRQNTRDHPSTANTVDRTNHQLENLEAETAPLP
m5-HT2A ag conf: mouse HTR2A agonism confirmed; shares compounds with HTR2A ag; hit rate 19% among 2,300; CHO-K1 PathHunter beta-arrestin recruitment, luminescence; DMSO 0%, 30 µM serotonin 100%; activation, % at 7.6 µM;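 active = mean activation across triplicates above the hit threshold derived in the original primary screen, cut at about 15% in these data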
* = called active by the depositor; ? = inconclusive; / = no result given. A selection: hits, their analogues and other compounds. The true share with any hit is near 2.5%.

SMILES | dFosB activator | IMP-1 inhibitor | VIM-2 inhibitor | HTR2A ag | MOR ag counter | m5-HT2A ag conf
Cc1c(C(=O)OCC(=O)c2c(N)n(CC(C)C)c(=O)n(C)c2=O)oc2ccccc12 | 9 | -8 | 1 | 18* | 0 | -1
Cc1cc(C=O)c(C)n1-c1ccc(N2CCOCC2)cc1 | -3 | -5 | 1 | 16* | -1 | -2
c1ccc(N2CCN(Cc3ccsc3)CC2)nc1 | 3 | -1 | 0 | 35* | -1 | 102*
CCN1CCN(c2ccc(S(=O)(=O)N3CCOCC3)cc2NC(=O)CC(NC(C)=O)c2ccccc2)CC1 (stereo not drawn) | 0 | / | / | 4 | / | /
COc1ccc(CN2CCC(C(=O)Nc3ccc(Oc4cccnc4)cc3)CC2)c(C)c1C | ? | -3 | -2 | -8 | / | /
CCNC(=O)CCS(=O)(=O)c1ccc2ccccc2c1 | 0 | -3 | -4 | 16* | 0 | -3
CCCCc1cc(=O)oc2c(C)c(OCC(=O)NCCN3CCOCC3)ccc12 | -12 | 1 | 5 | -1 | / | /
CCO[C@H]1OC(C(=O)N2CCN(C)CC2)=C[C@@H](c2ccc(Br)cc2)[C@@H]1CCCO | 0 | -1 | -2 | -4 | / | /
Cc1cccc(NC(=O)C(C)OC(=O)CNC(=O)C2CCCCC2)c1 (stereo not drawn) | / | / | / | 1 | / | /
CC(C)C(=O)NC(NCC1CCCO1)C(Cl)(Cl)Cl (stereo not drawn) | 4 | -3 | 1 | 17* | -1 | -2
O=C(O)CC1c2ccccc2CCN1S(=O)(=O)c1cccs1 (stereo not drawn) | / | / | / | 0 | / | /
O=[N+]([O-])c1ccc(NC2CCCC2)cc1 | -2 | -1 | 2 | 3 | / | /
CC(=O)c1c(C)[nH]c(C(=O)OCc2ccc(F)cc2Cl)c1C | 1 | -4 | -2 | -2 | / | /
Cc1csc2c(N3CCN(C(=O)NC(C)(C)C)CC3)ncnc12 | -9 | -2 | 3 | 41* | -1 | -2
CCc1ccccc1NC(=O)N1CCc2ccccc21 | 1 | -2 | 0 | 17* | -1 | -4
O=C1CCCCC(=O)[C@H](OC(=O)c2ccccc2)C[C@H](c2ccccc2)O1 | / | / | / | 1 | / | /
Brc1cccc(CN2CCN(c3ncccn3)CC2)c1 | -7 | -1 | -2 | 33* | 0 | 84*
Cc1ccc(C2SCCN2C(=O)c2ccc([N+](=O)[O-])cc2)cc1 (stereo not drawn) | -6 | -1 | -4 | 3 | / | /
Cc1nn(C)c(Cl)c1CN1CCN(C2CCCC2)C(CCO)C1 (stereo not drawn) | 4 | -2 | 1 | 24* | -1 | 2
O=c1[nH]c(C(F)(F)C(F)(F)C(F)(F)F)no1 | 6 | / | / | -1 | / | /
CCC(C)N(C(=O)COC(=O)CSc1ccc(C)c(C)c1)C1CCS(=O)(=O)C1 (stereo not drawn) | -10 | / | / | 15* | 0 | 0
C[C@H]1CN([C@@H](C)CO)C(=O)c2cc(-c3ccccc3F)cnc2O[C@@H]1CN(C)C(=O)NC1CCCCC1 | / | / | / | -3 | / | /
N=c1c(C(=O)NC2CCCCC2)cc2c(=O)n3ccccc3nc2n1Cc1ccccc1 | -8 | -2 | 6 | -6 | / | /
Cn1ncc(Br)c1NC(=O)Nc1ccccc1 | -2 | -4 | -3 | 14* | 1.0* | 8
Cc1ccccc1C(=O)NC(NCC1CCCO1)C(Cl)(Cl)Cl (stereo not drawn) | 3 | -3 | -4 | -1 | / | /
Cn1c(C(=O)NCCN2CCN(Cc3ccccc3)CC2)cc2c(=O)n(C)c3ccccc3c21 | -1 | / | / | -5 | / | /
COc1ccc2c(c1)Cc1c-2cc(Br)c(N)c1Br | / | / | / | -1 | / | /
CCC(Cc1ccccc1)NC(=O)C1CCN(S(=O)(=O)c2ccc3c(c2)CC(C)N3C(C)=O)CC1 (stereo not drawn) | 6 | -2 | -2 | 1 | / | /
COc1ccccc1OCCNC(=O)c1ccc(C)o1 | -5 | / | / | 15* | -1 | 1
CCOC(=O)CC1(NC(=O)c2cc(COc3cccc(OC)c3)on2)CCCCC1 | -7 | -2 | 0 | 15* | -1 | -5
